Source: ChEMBL document CHEMBL3407388, “Synthesis, anticancer activity and molecular docking studies on a series of heterocyclic trans-cyanocombretastatin analogues as antitubulin agents” (2015)

Legend:
Type in all cases: functional
K562 = test: Cytotoxicity against human K562 cells assessed as growth inhibition after 48 hrs by SRB assay; conditions: K562, 48 h
How it was run: (§1)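 NCI 60-cell panel; compounds passing a single-dose screen (10−5 M, 48 h) were tested at five 10-fold dilutions (10−4 to 10−8 M) with 48 h drug exposure. GI50 is the molar concentration giving 50% reduction in net cell growth relative to cell numbers on day 0.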

MDA-MB-435 = test: Cytotoxicity against human MDA-MB-435 cells assessed as growth inhibition after 48 hrs by SRB assay; conditions: MDA-MB-435, 48 h; how it was run: as §1
NCI-H226 = test: Cytotoxicity against human NCI-H226 cells assessed as growth inhibition after 48 hrs by SRB assay; conditions: NCI-H226, 48 h; how it was run: as §1
[1] = Cytotoxicity against human HCT15 cells assessed as growth inhibition after 48 hrs by SRB assay; conditions: HCT-15, 48 h; how it was run: as §1
SNB-19 = test: Cytotoxicity against human SNB19 cells assessed as growth inhibition after 48 hrs by SRB assay; conditions: SNB-19, 48 h; how it was run: as §1
BT-549 = test: Cytotoxicity against human BT549 cells assessed as growth inhibition after 48 hrs by SRB assay; conditions: BT-549, 48 h; how it was run: as §1
[2] = Cytotoxicity against human OVCAR8 cells assessed as growth inhibition after 48 hrs by SRB assay; conditions: OVCAR-8, 48 h; how it was run: as §1
786-0 = test: Cytotoxicity against human 786-0 cells assessed as growth inhibition after 48 hrs by SRB assay; conditions: 786-0, 48 h; how it was run: as §1
NCI-H460 = test: Cytotoxicity against human NCI-H460 cells assessed as growth inhibition after 48 hrs by SRB assay; conditions: NCI-H460, 48 h; how it was run: as §1
U-251 = test: Cytotoxicity against human U251 cells assessed as growth inhibition after 48 hrs by SRB assay; conditions: U-251, 48 h
LOX IMVI = test: Cytotoxicity against human LOXIMVI cells assessed as growth inhibition after 48 hrs by SRB assay; how it was run: as §1
[3] = Cytotoxicity against human OVCAR3 cells assessed as growth inhibition after 48 hrs by SRB assay; conditions: OVCAR-3, 48 h; how it was run: as §1
MCF7 = test: Cytotoxicity against human MCF7 cells assessed as growth inhibition after 48 hrs by SRB assay; conditions: MCF7, 48 h; how it was run: as §1
RPMI-8226 = test: Cytotoxicity against human RPMI8226 cells assessed as growth inhibition after 48 hrs by SRB assay; conditions: RPMI-8226, 48 h; how it was run: as §1
NCI-H23 = test: Cytotoxicity against human NCI-H23 cells assessed as growth inhibition after 48 hrs by SRB assay; conditions: NCI-H23, 48 h; how it was run: as §1
IGROV-1 = test: Cytotoxicity against human IGROV1 cells assessed as growth inhibition after 48 hrs by SRB assay; conditions: IGROV-1, 48 h; how it was run: as §1
SK-OV-3 = test: Cytotoxicity against human SKOV3 cells assessed as growth inhibition after 48 hrs by SRB assay; conditions: SK-OV-3, 48 h; how it was run: as §1
[4] = Cytotoxicity against human OVCAR5 cells assessed as growth inhibition after 48 hrs by SRB assay; conditions: OVCAR-5, 48 h; how it was run: as §1
[5] = Cytotoxicity against human UO31 cells assessed as growth inhibition after 48 hrs by SRB assay; conditions: UO-31, 48 h
COLO 205 = test: Cytotoxicity against human COLO205 cells assessed as growth inhibition after 48 hrs by SRB assay; conditions: COLO 205, 48 h; how it was run: as §1
SF-268 = test: Cytotoxicity against human SF268 cells assessed as growth inhibition after 48 hrs by SRB assay; conditions: SF-268, 48 h; how it was run: as §1
[6] = Cytotoxicity against human NCI-ADR-RES cells assessed as growth inhibition after 48 hrs by SRB assay; how it was run: as §1
SK-MEL-5 = test: Cytotoxicity against human SK-MEL-5 cells assessed as growth inhibition after 48 hrs by SRB assay; conditions: SK-MEL-5, 48 h; how it was run: as §1
TK-10 = test: Cytotoxicity against human TK10 cells assessed as growth inhibition after 48 hrs by SRB assay; conditions: TK-10, 48 h
SF-295 = test: Cytotoxicity against human SF295 cells assessed as growth inhibition after 48 hrs by SRB assay; conditions: SF-295, 48 h; how it was run: as §1
KM12 = test: Cytotoxicity against human KM12 cells assessed as growth inhibition after 48 hrs by SRB assay; conditions: KM12, 48 h; how it was run: as §1
DU-145 = test: Cytotoxicity against human DU145 cells assessed as growth inhibition after 48 hrs by SRB assay; conditions: DU-145, 48 h; how it was run: as §1
SNB-75 = test: Cytotoxicity against human SNB75 cells assessed as growth inhibition after 48 hrs by SRB assay; conditions: SNB-75, 48 h
CAKI-1 = test: Cytotoxicity against human Caki1 cells assessed as growth inhibition after 48 hrs by SRB assay; conditions: CAKI-1, 48 h; how it was run: as §1
RXF 393 = test: Cytotoxicity against human RXF393 cells assessed as growth inhibition after 48 hrs by SRB assay; conditions: RXF 393, 48 h; how it was run: as §1
MDA-MB-231 = test: Cytotoxicity against human MDA-MB-231 cells assessed as growth inhibition after 48 hrs by SRB assay; conditions: MDA-MB-231, 48 h; how it was run: as §1
[7] = Cytotoxicity against human PC3 cells assessed as growth inhibition after 48 hrs by SRB assay; conditions: PC-3, 48 h; how it was run: as §1
[8] = Cytotoxicity against human HCT116 cells assessed as growth inhibition after 48 hrs by SRB assay; conditions: HCT-116, 48 h; how it was run: as §1
MOLT-4 = test: Cytotoxicity against human MOLT4 cells assessed as growth inhibition after 48 hrs by SRB assay; conditions: MOLT-4, 48 h; how it was run: as §1
[9] = Cytotoxicity against human UACC62 cells assessed as growth inhibition after 48 hrs by SRB assay; conditions: UACC-62, 48 h
SF-539 = test: Cytotoxicity against human SF539 cells assessed as growth inhibition after 48 hrs by SRB assay; conditions: SF-539, 48 h; how it was run: as §1
HT-29 = test: Cytotoxicity against human HT-29 cells assessed as growth inhibition after 48 hrs by SRB assay; conditions: HT-29, 48 h; how it was run: as §1
HCC 2998 = test: Cytotoxicity against human HCC2998 cells assessed as growth inhibition after 48 hrs by SRB assay; conditions: HCC 2998, 48 h; how it was run: as §1
SN12C = test: Cytotoxicity against human SN12C cells assessed as growth inhibition after 48 hrs by SRB assay; how it was run: as §1
[10] = Cytotoxicity against human OVCAR4 cells assessed as growth inhibition after 48 hrs by SRB assay; conditions: OVCAR-4, 48 h; how it was run: as §1
HL-60(TB) = test: Cytotoxicity against human HL-60(TB) cells assessed as growth inhibition after 48 hrs by SRB assay; conditions: HL-60, 48 h
How it was run: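 NCI 60-cell panel, leukemia subpanel. Five-dose screen at 10-fold dilutions from 10−4 to 10−8 M with 48 h drug exposure. GI50 is the molar concentration giving 50% reduction in net cell growth compared with cell numbers on day 0.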

SW-620 = test: Cytotoxicity against human SW620 cells assessed as growth inhibition after 48 hrs by SRB assay; conditions: SW-620, 48 h
A498 = test: Cytotoxicity against human A498 cells assessed as growth inhibition after 48 hrs by SRB assay; conditions: A498, 48 h; how it was run: as §1

## COc1cc(OC)cc(/C(C#N)=C/c2c[nH]c3ccccc23)c1
K562
  GI50: 43 nM
MDA-MB-435
  GI50: 20 nM
NCI-H226
  GI50: 8180 nM
[1]
  GI50: 53 nM
SNB-19
  GI50: 62 nM
BT-549
  GI50: 49 nM
[2]
  GI50: 103 nM
786-0
  GI50: 77 nM
NCI-H460
  GI50: 39 nM
U-251
  GI50: 45 nM
LOX IMVI
  GI50: 78 nM
[3]
  GI50: 31 nM
MCF7
  GI50: 41 nM
RPMI-8226
  GI50: 65 nM
NCI-H23
  GI50: 256 nM
IGROV-1
  GI50: 347 nM
SK-OV-3
  GI50: 117 nM
[4]
  GI50: 197 nM
[5]
  GI50: 663 nM
COLO 205
  GI50: 47 nM
SF-268
  GI50: 78 nM
[6]
  GI50: 33 nM
SK-MEL-5
  GI50: 48 nM
TK-10
  GI50: 10300 nM
SF-295
  GI50: 45 nM
KM12
  GI50: 40 nM
DU-145
  GI50: 130 nM
SNB-75
  GI50: 34 nM
CAKI-1
  GI50: 35 nM
RXF 393
  GI50: 83 nM
MDA-MB-231
  GI50: 644 nM
[7]
  GI50: 75 nM
[8]
  GI50: 42 nM
MOLT-4
  GI50: 49 nM
[9]
  GI50: 49 nM
SF-539
  GI50: 52 nM
HT-29
  GI50: 38 nM
HCC 2998
  GI50: 207 nM
SN12C
  GI50: 77 nM
[10]
  GI50: 3520 nM
HL-60(TB)
  GI50: 31 nM
SW-620
  GI50: 44 nM
A498
  GI50: 35 nM

## COc1cc(/C(C#N)=C/c2cc3ccccc3o2)cc(OC)c1OC
K562
  GI50: < 10 nM
MDA-MB-435
  GI50: < 10 nM
NCI-H226
  GI50: < 10 nM
[1]
  GI50: < 10 nM
SNB-19
  GI50: < 10 nM
BT-549
  GI50: 29 nM
[2]
  GI50: < 10 nM
786-0
  GI50: < 10 nM
NCI-H460
  GI50: < 10 nM
U-251
  GI50: < 10 nM
LOX IMVI
  GI50: < 10 nM
[3]
  GI50: < 10 nM
MCF7
  GI50: 23 nM
RPMI-8226
  GI50: 19 nM
NCI-H23
  GI50: < 10 nM
IGROV-1
  GI50: 22 nM
SK-OV-3
  GI50: < 10 nM
[4]
  GI50: 42 nM
[5]
  GI50: 2290 nM
COLO 205
  GI50: < 10 nM
SF-268
  GI50: 247 nM
[6]
  GI50: < 10 nM
SK-MEL-5
  GI50: < 10 nM
TK-10
  GI50: 73600 nM
SF-295
  GI50: < 10 nM
KM12
  GI50: < 10 nM
DU-145
  GI50: < 10 nM
SNB-75
  GI50: < 10 nM
CAKI-1
  GI50: < 10 nM
RXF 393
  GI50: < 10 nM
MDA-MB-231
  GI50: 28 nM
[7]
  GI50: < 10 nM
[8]
  GI50: < 10 nM
MOLT-4
  GI50: 47 nM
[9]
  GI50: < 10 nM
SF-539
  GI50: < 10 nM
HT-29
  GI50: < 10 nM
HCC 2998
  GI50: 10 nM
SN12C
  GI50: < 10 nM
[10]
  GI50: 39 nM
HL-60(TB)
  GI50: < 10 nM
SW-620
  GI50: < 10 nM
A498
  GI50: < 10 nM

## COc1cc(/C(C#N)=C/c2nc3ccccc3s2)cc(OC)c1OC
K562
  GI50: 51 nM
MDA-MB-435
  GI50: 21 nM
NCI-H226
  GI50: 844 nM
[1]
  GI50: 45 nM
SNB-19
  GI50: 2490 nM
BT-549
  GI50: 12200 nM
[2]
  GI50: 438 nM
786-0
  GI50: 1060 nM
NCI-H460
  GI50: 336 nM
U-251
  GI50: 1650 nM
LOX IMVI
  GI50: 73 nM
[3]
  GI50: 31 nM
MCF7
  GI50: 34 nM
RPMI-8226
  GI50: 237 nM
NCI-H23
  GI50: 3250 nM
IGROV-1
  GI50: 1270 nM
SK-OV-3
  GI50: 626 nM
[4]
  GI50: 347 nM
[5]
  GI50: 83 nM
COLO 205
  GI50: 36 nM
SF-268
  GI50: 1030 nM
[6]
  GI50: 59 nM
SK-MEL-5
  GI50: 100 nM
TK-10
  GI50: 63 nM
SF-295
  GI50: 508 nM
KM12
  GI50: 278 nM
DU-145
  GI50: 333 nM
SNB-75
  GI50: 145 nM
CAKI-1
  GI50: 47 nM
RXF 393
  GI50: 148 nM
MDA-MB-231
  GI50: 992 nM
[7]
  GI50: 341 nM
[8]
  GI50: 52 nM
MOLT-4
  GI50: 9200 nM
[9]
  GI50: 52 nM
SF-539
  GI50: 97 nM
HT-29
  GI50: 37 nM
HCC 2998
  GI50: 297 nM
SN12C
  GI50: 515 nM
[10]
  GI50: 3860 nM
HL-60(TB)
  GI50: 66 nM
SW-620
  GI50: 38 nM
A498
  GI50: 198 nM
